The text below walks through data of ChEMBL document CHEMBL3739256, “Design, Synthesis, and Biological Evaluation of 1,2-Dihydroisoquinolines as HIV-1 Integrase Inhibitors” (ACS Med Chem Lett, 2015).

pEC50, pIC50: −log10 of the molar value. Some results are limits rather than exact numbers.

Data set [1] concerns the target Human immunodeficiency virus type 1 integrase (Human immunodeficiency virus 1, UniProt Q7ZJM1, G140S). The data set is described as follows: Inhibition of HIV-1 integrase G140S mutant strand transfer activity preincubated for 30 mins followed by addition of FITC-labelled dsDNA for 1 hr by microplate reader analysis.
Data set [2] is described as follows: Cytotoxicity against human TZM-bl cells after 48 hrs by Cell-titerGlo assay. In kind it is cell-based.
For data set [3], the target named is Human immunodeficiency virus type 1 integrase (Human immunodeficiency virus 1, UniProt Q7ZJM1). Put plainly: Inhibition of HIV-1 integrase strand transfer activity preincubated for 30 mins followed by addition of FITC-labelled dsDNA for 1 hr by microplate reader analysis.
Chain of Human immunodeficiency virus type 1 integrase (Human immunodeficiency virus 1, UniProt Q7ZJM1) (Q7ZJM1 whole entry): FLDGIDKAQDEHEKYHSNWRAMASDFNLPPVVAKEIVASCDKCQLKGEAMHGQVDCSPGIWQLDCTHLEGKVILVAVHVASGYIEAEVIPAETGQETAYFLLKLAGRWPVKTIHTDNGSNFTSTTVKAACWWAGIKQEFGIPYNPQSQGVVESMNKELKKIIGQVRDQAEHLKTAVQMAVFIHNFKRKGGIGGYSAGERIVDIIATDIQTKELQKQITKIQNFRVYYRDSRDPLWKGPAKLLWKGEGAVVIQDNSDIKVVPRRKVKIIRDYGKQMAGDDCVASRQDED
Data set [4] in a line: Therapeutic index, ratio of CC50 for human TZM-bl cells to EC50 for HIV-1 infected in TZM-bl cells. The format is cell-based. As to conditions: read-out: Ratio CC50/EC50. The method in brief: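 Index calculated as CC50/EC50, both measured in TZM-bl cells; CC50 is cell-based cytotoxicity at 48 h.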
In data set [5] the test system is Human immunodeficiency virus 1. The data set is described as follows: Antiviral activity against HIV-1 infected in human TZM-bl cells assessed as inhibition of viral replication for 48 hrs by bright-Glo luciferase assay. In kind it is functional, organism-based. The conditions noted are these: Human immunodeficiency virus 1, TZM-bl. The method in brief:
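Antiviral screen in TZM-bl cells, a HeLa clone engineered to express CD4 and CCR5 receptors. Activity is reported as EC50 in μM.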

A short description of data set [6]: Cytotoxicity against human Jurkat cells after 48 to 72 hrs by MTT assay. In kind it is cell-based. (Formazan colour is commonly taken as a measure of viable cells.)
Data set [7] concerns Human immunodeficiency virus 1. The data set is described as follows: Antiviral activity against HIV-1 NL4-3 infected in human jurkat cells assessed as decrease in p24 level at 10 uM after 48 hrs by western blot analysis. The format is functional. As to conditions: Human immunodeficiency virus 1, NL4-3, Jurkat. The method in brief: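 Jurkat cells were treated with compound at 10 μM or left untreated, then infected at MOI 1 with VSV-G-pseudotyped pNL4-3 (WT HIV-1). Supernatants were pelleted, solubilized in lysis buffer and probed on Western blot with a p24 antibody. Band intensity was quantified by densitometry as percent p24 relative to the untreated infected control, with significance at p < 0.05.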
For orientation: Immunoblotting shows a protein as a band on a membrane.

Chain of Human immunodeficiency virus type 1 integrase (Human immunodeficiency virus 1, UniProt Q7ZJM1, G140S) (Q7ZJM1 entry or part of it G140S): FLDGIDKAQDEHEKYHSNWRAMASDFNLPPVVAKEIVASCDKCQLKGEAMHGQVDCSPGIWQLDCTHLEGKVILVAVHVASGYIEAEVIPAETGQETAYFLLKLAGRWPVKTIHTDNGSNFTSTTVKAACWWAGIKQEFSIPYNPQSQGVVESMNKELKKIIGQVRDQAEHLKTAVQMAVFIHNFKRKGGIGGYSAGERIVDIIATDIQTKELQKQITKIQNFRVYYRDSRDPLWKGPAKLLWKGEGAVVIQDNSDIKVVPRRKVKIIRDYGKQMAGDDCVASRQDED

Consider `COc1ccc(C2=Cc3ccc(F)cc3C(CC(C)=O)N2c2ccc(C#N)cc2)cc1` (stereo not drawn), for which the pIC50 in data set [1] was 4.70.
In the case of `COc1ccc(C2=Cc3ccc(F)cc3C(CC(=O)CO)N2c2ccc(O)cc2)cc1` (stereo not drawn), half-maximal cytotoxicity in data set [2] (CC50 at 48 h) was put at 47.7 µM. Moreover, the pIC50 in data set [1] is 4.70; in data set [3], 4.66. Besides, the selectivity ratio in data set [4] came to 1.9. In addition, the pEC50 in data set [5] was 4.61.
In data set [2], `COc1ccc(C2=Cc3ccc(OC)cc3C(C[N+](=O)[O-])N2c2ccccc2)cc1` (stereo not drawn) displayed a CC50 at 48 h of 29.4 µM. For the same compound, the selectivity ratio in data set [4] came out at 2.8. In data set [6], this compound had a CC50 of 22.1 µM. The pEC50 in data set [5] is 4.98.
Take `COc1ccc(C2=Cc3ccc(F)cc3C(CC(=O)CO)N2c2ccc(Cl)cc2)cc1` (stereo not drawn): the CC50 at 48 h in data set [2] turned out to be 8.5 µM. The pIC50 in data set [1] was 4.83; in data set [3] it was 4.75. Also, in data set [4], the selectivity ratio was 0.3. Also, in data set [5], the pEC50 was 4.58.
As to `COc1ccc(C2=Cc3ccc([N+](=O)[O-])cc3C(CC(C)=O)N2c2ccc(C)cc2)cc1` (stereo not drawn), the CC50 at 48 h in data set [2] turned out to be 10.6 µM. Also, the pIC50 in data set [1] is 6.19; in data set [3] it was 6.22. Further, the selectivity ratio in data set [4] worked out at 0.4. The compound further showed a CC50 in data set [6] of 33.1 µM. In data set [5], the pEC50 is 4.58.
In the case of `COc1ccc(C2=Cc3ccc(F)cc3C(CC(=O)C(C)O)N2c2ccc(O)cc2)cc1` (stereo not drawn), the CC50 at 48 h in data set [2] was 50.9 µM. For the same compound, the pIC50 in data set [1] and in data set [3] was 4.60 each time. In addition, the selectivity ratio in data set [4] was 2.5. Besides, in data set [5], the pEC50 was 4.71.
Compound `COc1ccc(C2=Cc3ccc(F)cc3C(CC(=O)CO)N2c2ccc(C#N)cc2)cc1` (stereo not drawn) came in with a CC50 at 48 h in data set [2] of 39.7 µM. The pIC50 in data set [1] is 5.15; in data set [3], 5.12. Besides, in data set [4], the selectivity ratio was 1.3. Moreover, in data set [5], the pEC50 was 4.54.
The compound `COc1ccc(C2=Cc3ccc(F)cc3C(C[N+](=O)[O-])N2c2ccc(Cl)cc2)cc1` (stereo not drawn) had a CC50 at 48 h in data set [2] of 32.2 µM. Further, the inhibition at 10 µM in data set [7] turned out to be 91%. In addition, the negative-log IC50 (pIC50) is 6.10 in data set [1] and 6.15 in data set [3]. Besides, in data set [4], the selectivity ratio is 1070. For the same compound, the CC50 in data set [6] is 20.3 µM. Further, the pEC50 in data set [5] was 7.52.
In data set [2], `O=[N+]([O-])CC1c2cc([N+](=O)[O-])ccc2C=C(c2ccccc2)N1c1ccc(Cl)cc1` (stereo not drawn) displayed a CC50 at 48 h of 26 µM. In addition, the results for the pIC50 in data set [1] and in data set [3] were 5.52 and 5.51, respectively. Further, the selectivity ratio in data set [4] came to 22.6. This compound also came in with a CC50 in data set [6] of 24.9 µM. Also, the pEC50 in data set [5] was 5.94.
With `Cc1nnc(C(=O)NC(C)(C)c2nc(C(=O)NCc3ccc(F)cc3)c(O)c(=O)n2C)o1`, the CC50 at 48 h in data set [2] is above 200 µM. Also, in data set [7], the inhibition at 10 µM was 92%. In addition, the CC50 in data set [6] was above 120 µM. Besides, the pEC50 in data set [5] was 6.82.
`COc1ccc(C2=Cc3ccc(F)cc3C(CC(C)=O)N2c2ccc(O)cc2)cc1` (stereo not drawn) showed a CC50 at 48 h in data set [2] of 60.5 µM. In addition, the pIC50 is 4.85 in data set [1] and 4.92 in data set [3]. In addition, in data set [4], the selectivity ratio turned out to be 2.8. In addition, the negative logarithm of the EC50 (pEC50) in data set [5] was 4.67.
Consider `COc1ccc(C2=Cc3ccc(F)cc3C(CC(=O)CO)N2c2ccc(C)cc2)cc1` (stereo not drawn), for which it took 23.7 µM to reach half-maximal cytotoxicity in data set [2] (CC50 at 48 h). Further, the results for the pIC50 in data set [1] and in data set [3] were 4.85 and 4.82, respectively. Moreover, the selectivity ratio in data set [4] was 0.8. Moreover, the pEC50 in data set [5] was 4.55.
`Cc1ccc(C2=Cc3ccccc3C(C[N+](=O)[O-])N2c2ccc(F)cc2)cc1` (stereo not drawn) returned a CC50 at 48 h in data set [2] of 21.5 µM. The selectivity ratio in data set [4] turned out to be 1.3. Also, in data set [6], the CC50 turned out to be 51.2 µM. Besides, the pEC50 in data set [5] is 4.78.
The compound `O=[N+]([O-])CC1c2ccccc2C=C(c2ccccc2)N1c1ccccc1` (stereo not drawn) yielded a CC50 at 48 h in data set [2] of 10.3 µM. Also, the selectivity ratio in data set [4] was 0.6. Besides, in data set [6], half-maximal cytotoxicity (CC50) was put at 42.3 µM. Moreover, the pEC50 in data set [5] was 4.81.
In the case of `COc1ccc(C2=Cc3ccc([N+](=O)[O-])cc3C(CC(C)=O)N2c2ccc(F)cc2)cc1` (stereo not drawn), half-maximal cytotoxicity in data set [2] (CC50 at 48 h) was put at 7.7 µM. Also, the pIC50 in data set [1] is 6.19; in data set [3] it was 6.34. For the same compound, the selectivity ratio in data set [4] amounted to 0.2. The same compound registered a CC50 in data set [6] of 16.4 µM. Also, in data set [5], the pEC50 is 4.44.
For `COc1ccc(C2=Cc3ccc(F)cc3C(CC(=O)C(C)O)N2c2ccc(C#N)cc2)cc1` (stereo not drawn), half-maximal cytotoxicity in data set [2] (CC50 at 48 h) was put at 24.1 µM. Moreover, the results for the negative-log IC50 (pIC50) in data set [1] and in data set [3] were 4.66 and 4.65, respectively. The selectivity ratio in data set [4] was determined as 1.2. Moreover, the pEC50 in data set [5] is 4.73.
`COc1ccc(C2=Cc3ccc(F)cc3C(CC(=O)C(C)O)N2c2ccc([N+](=O)[O-])cc2)cc1` (stereo not drawn) returned a CC50 at 48 h in data set [2] of 10.1 µM. For the same compound, the pIC50 was 5.26 in data set [1] and 5.28 in data set [3]. Moreover, in data set [4], the selectivity ratio was 0.7. This compound also gave a CC50 in data set [6] of 6.1 µM. Also, in data set [5], the pEC50 is 4.90.
The compound `COc1ccc(C2=Cc3ccc(F)cc3C(CC(=O)CO)N2c2ccc([N+](=O)[O-])cc2)cc1` (stereo not drawn) came in with a CC50 at 48 h in data set [2] of 46.4 µM. Also, the inhibition at 10 µM in data set [7] stood at 70.9%. For the same compound, the pIC50 is 4.33 in data set [1] and 6.09 in data set [3]. Further, the selectivity ratio in data set [4] came out at 4.4. Moreover, the midpoint of cytotoxicity in data set [6], the CC50, lay at 57.1 µM. Also, in data set [5], the pEC50 was 4.98.
For the compound `COc1ccc(C2=Cc3ccc([N+](=O)[O-])cc3C(CC(C)=O)N2c2ccc(C#N)cc2)cc1` (stereo not drawn), it took 15.4 µM to reach half-maximal cytotoxicity in data set [2] (CC50 at 48 h). Also, the figures for the pIC50 in data set [1] and in data set [3] were 5.55 and 5.54, respectively. Moreover, the selectivity ratio in data set [4] was 0.6. In addition, the pEC50 in data set [5] was 4.65.
In turn, `COc1ccc(C2=Cc3ccc([N+](=O)[O-])cc3C(CC(C)=O)N2c2ccc(O)cc2)cc1` (stereo not drawn) returned a CC50 at 48 h in data set [2] of 23.5 µM. Also, the pIC50 in data set [1] was 5.12; in data set [3], 5.18. In addition, the selectivity ratio in data set [4] is 0.7. In addition, the pEC50 in data set [5] is 4.50.
Turning to `COc1ccc(C2=Cc3ccc(F)cc3C(CC(=O)C(C)O)N2c2ccc(F)cc2)cc1` (stereo not drawn), the midpoint of cytotoxicity in data set [2], the CC50 at 48 h, lay at 14 µM. The pIC50 in data set [1] and in data set [3] was 5.10 in each case. In data set [4], the selectivity ratio stood at 1.1. The same compound yielded a CC50 in data set [6] of 1.81 µM. Also, the pEC50 in data set [5] is 4.93.
On to `COc1ccc(C2=Cc3ccc(F)cc3C(CC(=O)C(C)O)N2c2ccc(C)cc2)cc1` (stereo not drawn), for which the CC50 at 48 h in data set [2] came out at 12.7 µM. In addition, the pIC50 was 4.90 in data set [1] and 4.97 in data set [3].
`COc1ccc(C2=Cc3ccc(F)cc3C(CC(=O)C(C)O)N2c2ccc(Cl)cc2)cc1` (stereo not drawn) showed a CC50 at 48 h in data set [2] of 9.9 µM. In addition, the figures for the pIC50 in data set [1] and in data set [3] were 4.97 and 4.93, respectively.
`COc1ccc(C2=Cc3ccc(F)cc3C(CC(C)=O)N2c2ccc([N+](=O)[O-])cc2)cc1` (stereo not drawn) registered a CC50 at 48 h in data set [2] of 11.2 µM.

Broadly, the pIC50 is −log10 of the IC50, conventionally taken in molar units. Read a high pIC50 as a small IC50. The term CC50 denotes the concentration that lowers cell viability or growth by half. A high value points to better tolerance by the cells. One may read the pEC50 as the negative decadic logarithm of the EC50, by convention in mol/L. By inhibition is commonly meant the relative decrease from the control value, in per cent.
